High-throughput results from PubChem BioAssay.
NR3A LBD binder: NR3A (human) ligand-binding domain modulation | hit rate 2.5% among 340,000 | Tm shift relative to glycine control, % at 25 µM | AID 1259313 | NR3A LBD differential scanning fluorimetry, Tm shift; 0% = protein alone, 100% = glycine-bound protein;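 active = melting temperature shift of at least 10% of the positive control shift, at one fixed dose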
Rtt109 Vps75: blocks Candida albicans Rtt109/Vps75 acetyltransferase activity; Q5AAJ8; purified Rtt109/Vps75, ThioGlo CoA-SH fluorescence, 4 h; inhibition, % at 34.9 µM; hit rate 0.16% among 330,000; AID 540336;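 active = inhibition of at least 50% in every replicate; inconclusive = best replicate reaches 50% inhibition but some replicates fall short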
T cell HTS: T cell immune modulation candidate | 2C CD8+ T cell-vesicle binding, flow cytometry; hits give low values | response (vesicle binding), % at 7 µM | hit rate 0.068% among 330,000 | AID 2052;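 active = response, share of CD8 T cells binding vesicles, and their 90th percentile fluorescence all below set limits, cut at about 80% in these data, passing the limit was not always enough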;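 note: values below 100% mean blocked vesicle binding to the CD8+ T cells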
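Material: murine 2C transgenic CD8+ T lymphocytes / Also added: QL9-peptide-loaded Drosophila micro-vesicles bearing Ld, ICAM-1 and B7-1 / Schedule: binding step 1.5 h, 37 °C, antibody labelling 20 min, ice / Signal: flow cytometry, PE anti-B7-1 (FL2) versus Alexa647 anti-CD8 (FL8), PFA-fixed / Evaluation: percent CD8+ FL2 mean versus row control / Benchmarks: naked versus QL9-loaded vesicles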
JMJD2C inh: human JMJD2C demethylase inhibition | inhibition, % at 2.35 µM | AID 2099 | Q9H3R0 | GST-JMJD2C(1-420) H3K9me3 demethylation, DELFIA europium | hit rate 0.069% among 330,000;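 active = more than half of a compound's replicate wells show inhibition beyond 50%, single wells judged on their own value; inconclusive = some, but no more than half, of replicates pass 50% inhibition; inactive = no replicate passes 50% inhibition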;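 note: signal counts dimethyl H3K9 product captured on neutravidin plate; 0% = median of DMSO wells and 100% = 0.3 times that DMSO median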
Target sequence (Q9H3R0 1-420 limits assumed): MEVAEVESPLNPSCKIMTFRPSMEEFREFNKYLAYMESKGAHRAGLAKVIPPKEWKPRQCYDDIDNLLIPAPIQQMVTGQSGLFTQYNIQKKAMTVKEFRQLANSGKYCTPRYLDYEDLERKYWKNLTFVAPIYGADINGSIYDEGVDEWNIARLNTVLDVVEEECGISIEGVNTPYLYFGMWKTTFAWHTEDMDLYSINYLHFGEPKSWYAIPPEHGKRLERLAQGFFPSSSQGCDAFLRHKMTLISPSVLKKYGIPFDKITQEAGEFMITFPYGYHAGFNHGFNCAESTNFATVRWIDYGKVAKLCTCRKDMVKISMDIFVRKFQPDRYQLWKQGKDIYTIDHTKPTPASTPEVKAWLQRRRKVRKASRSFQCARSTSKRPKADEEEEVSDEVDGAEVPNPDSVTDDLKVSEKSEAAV
Active calls of the source: *; i = inactive; ? = inconclusive; . = not tested or not shown. Shown are actives, neighbours in structure and some others; about 2.8% of the full set was active somewhere.

SMILES	NR3A LBD binder	Rtt109 Vps75	T cell HTS	JMJD2C inh
C=CCc1c(C)nc2c(-c3ccccc3)cnn2c1N1CCOCC1	1	-2	178	-7
CCc1cc2c(=O)n(CC(C)C)cnc2s1	18*	6	425	8
O=C(NC(=S)Nc1cccc2c(O)cccc12)c1ccccc1[N+](=O)[O-]	34*	-6	543	3
NC(=O)c1cc([N+](=O)[O-])ccc1NCc1cnccn1	0	-2	506	-2
O=C(CSc1ccc(Cl)cc1)OCc1nnc(-c2ccccc2)o1	19*	-8	80	9
COc1ccc(CN2C(=O)C(C)Nc3ncnc(N4CCN(c5ccccn5)CC4)c32)cc1 (stereo unspecified)	3	4	0.0*	.
CC(C)(C)c1ccc(S(=O)(=O)NCC(=O)Nc2ccc(-c3nc4ccccc4s3)cc2)cc1	7	-4	347	-4
Nc1nc(N)c2sc3nc(C(F)(F)F)cc(C(F)(F)F)c3c2n1	32*	8	267	7
CCOC(=O)c1c(C)nc2cc(C)ccn12	0	17	516	-6
COCCOC(=O)c1c(C)oc2ccc(NS(=O)(=O)c3cccs3)cc12	0	-2	347	0
Cc1cc(C(=O)OCC(=O)Nc2ccccc2[N+](=O)[O-])c2ccccc2n1	8	14	231	-3
CSC1=N/C(=C\c2ccccc2F)C(=O)S1	16*	2	236	-1
CC(=O)Oc1cc2c3c(c1)/C(=C1/SC(=S)NC1=O)C(=O)N3C(C)(C)C=C2C	-1	3	238	0
COc1cccc(Nc2nc(-c3sc(N)nc3C)cs2)c1	-2	3	299	1
O=C(Nc1ccc(Cl)c(Cl)c1)Nc1ccon1	28*	-7	133	12
Cc1cc(C(=O)N/N=C/c2c[nH]c3ccccc23)cs1	27*	4	184	3
COc1ccc(CCNC(=O)CSc2ccc3ccccc3c2)cc1OC	-2	-12	240	9
O=C(COC(=O)CCCSc1nc2ccccc2[nH]1)Nc1ccc(Cl)cc1	16*	-14	279	-7
O=C(NC1CCOCC1)C1CCC(=O)N(Cc2ccc(Cl)cc2)C1 (stereo unspecified)	-1	13	280	-1
CCOC(=O)C1=CN(Cc2cccc(-c3ccc(F)cc3)c2)S(=O)(=O)N(C)C1C (stereo unspecified)	13*	-4	.	.
COc1ccc(NC(=O)COC(=O)CCCOc2ccc(Cl)cc2Cl)cc1Cl	31*	8	266	-7
C/C=C/n1ccnc1CC(O)(c1ccccc1)c1ccc(C)cc1 (stereo unspecified)	-1	60*	833	6
COc1ccc(CCC(=O)Nc2ccc(S(=O)(=O)N3CCOCC3)cc2)cc1	20*	-6	239	3
Cc1c(C(=O)Nc2ccc3c(c2)OCCO3)sc2nc(-c3ccccc3)cn12	27*	-1	19	-2
CN(CCc1ccccc1)C(=O)c1ccc(NC(=O)Cc2ccc(NC(=O)C3CCCN(C(=O)CCc4ccccc4)C3)cc2)cc1 (stereo unspecified)	11*	-2	.	.
SMILES	NR3A LBD binder	Rtt109 Vps75	T cell HTS	JMJD2C inh
COc1ccc(/C=N/Nc2ccccc2C(=O)O)cc1Cn1cc([N+](=O)[O-])cn1	-2	1	551	2
O=C(CCCCCN1C(=O)c2ccccc2C1=O)Nc1ccc(C(=O)O)cc1	1	-2	858	-2
O=C1c2ccccc2C(=O)N1/N=C/c1ccc(O)c(O)c1	19*	-11	287	9
COc1ccc(N2CCN(C(=O)CSc3nnc(-c4ccco4)n3C)CC2)cc1	5	.	603	64*
Oc1ccccc1-c1nc(NC2CCCC2)c2ccccc2n1	19*	2	88	4
COc1ccc(C)cc1NC(=O)COC(=O)CCC(=O)c1cccs1	0	9	59	9
COc1cccc(CN2CC(C(=O)N3CCN(C(C)C)CC3)CCC2=O)c1 (stereo unspecified)	0	9	476	-4
COc1ccccc1C(=O)Nc1ccc2ccccc2c1	-4	-3	407	-4
CC(OC(=O)c1cc(S(=O)(=O)N(C)C)ccc1N1CCCC1)C(=O)NCc1ccccc1 (stereo unspecified)	-4	2	515	5
NS(=O)(=O)c1ccc(CNC(=O)C2(c3ccc(Cl)cc3)CC2)cc1	0	1	176	21
CCOc1cc(C(N)=O)cc(Cl)c1OCC	-4	-11	752	12
COc1ccc(-c2c(-c3cc(OC)cc(OC)c3)sc3ccc(OC)cc23)cc1	13*	-5	207	-7
CC(C)(C)c1ccc(OCc2ccc(C(=O)N/N=C/c3ccc(O)c(O)c3)cc2)cc1	24*	-7	335	14
